The values that follow come from paper PMC4659352 (Molecular cancer therapeutics, 2014).

*1 amine or outer side, *2 acyl side, *3 side chain or, on linkers, in order; H or OH if unused. Where a SMILES comes first, the peptide text is derived from it. [ ]: non-standard residue; d: D form. γGlu = O=C(O)[C@H](CCC(=O)[*:2])N[*:1]

One data set concerns LNCaP xenografts. Nature of the data set: LNCaP subcutaneous xenograft therapy study. It counts as in vivo, mouse.
The next data set relates to CWR22Rv1 xenografts. Nature of the data set: CWR22Rv1 subcutaneous xenograft therapy study. It counts as in vivo, mouse. The note with it: 7 mg/kg tail vein at days 0, 3, 6, 9.
The test system of data set [1] is primary and metastatic tumor models. To be noted: intratumoral or systemic injection; ref [22], [23]; cited from earlier work.
The next data set deals with PC3. Nature of the data set: MTT cell viability assay, PC3. The class given is cell-based, human. To be noted: PSMA-null PC3, standard culture conditions with 10% fetal bovine serum, 72 hours. Summed up:
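PC3 cells (about 3,000 per well) were kept in RPMI-1640 with 10% FBS, 1% pen/strep and 2 mmol/L L-glutamine at 37°C and 5% CO2. They were exposed to a concentration range of test compound for 72 hours. Viability was read by MTT, and IC50 was calculated.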

In the next data set the target is PSMA (Homo sapiens, UniProt Q04609). In words: Protease digestion with purified recombinant PSMA monitored by MALDI-TOF. The class given is biochemical.
The next data set has as its system healthy nude mice. In words: Toxicity study in healthy nude mice. It counts as in vivo, mouse.
A short description of data set [2]: Solubility of the propeptides at dosing. It counts as physicochemical. To be noted: dissolved in DMSO and diluted in sterile PBS, 5% v/v DMSO.
The test system of another data set is PC3 xenografts. The note with it: PC3 (PSA-, PSMA-) xenograft, 7 mg/kg tail vein at days 0, 3, 6, 9.
A further data set concerns human red blood cells. In words: Hemolysis assay with washed human red blood cells. The class given is cell-based. The note with it: 1 µmol/L peptide, 2% v/v human RBC, 1 hour, 37°C. Summed up: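 Test compound was dissolved in DMSO and diluted in 1× PBS to 100, 10 and 1 µmol/L. It was incubated with washed human RBCs (2% v/v) for 1 hour at 37°C. RBCs in PBS alone served as zero lysis and 1% Triton X-100 as 100% lysis. Cells were pelleted and supernatant absorbance read at 540 nm, in triplicate.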

The subject of another data set is PSA. The note with it: PSA substrate sequence used in PSA1 and PSA2; ref [27]; cited from earlier work.
[3] abbreviates: 7 mg/kg tail vein at days 0, 3, 6, 9.

Sequence of PSMA (Q04609 whole entry): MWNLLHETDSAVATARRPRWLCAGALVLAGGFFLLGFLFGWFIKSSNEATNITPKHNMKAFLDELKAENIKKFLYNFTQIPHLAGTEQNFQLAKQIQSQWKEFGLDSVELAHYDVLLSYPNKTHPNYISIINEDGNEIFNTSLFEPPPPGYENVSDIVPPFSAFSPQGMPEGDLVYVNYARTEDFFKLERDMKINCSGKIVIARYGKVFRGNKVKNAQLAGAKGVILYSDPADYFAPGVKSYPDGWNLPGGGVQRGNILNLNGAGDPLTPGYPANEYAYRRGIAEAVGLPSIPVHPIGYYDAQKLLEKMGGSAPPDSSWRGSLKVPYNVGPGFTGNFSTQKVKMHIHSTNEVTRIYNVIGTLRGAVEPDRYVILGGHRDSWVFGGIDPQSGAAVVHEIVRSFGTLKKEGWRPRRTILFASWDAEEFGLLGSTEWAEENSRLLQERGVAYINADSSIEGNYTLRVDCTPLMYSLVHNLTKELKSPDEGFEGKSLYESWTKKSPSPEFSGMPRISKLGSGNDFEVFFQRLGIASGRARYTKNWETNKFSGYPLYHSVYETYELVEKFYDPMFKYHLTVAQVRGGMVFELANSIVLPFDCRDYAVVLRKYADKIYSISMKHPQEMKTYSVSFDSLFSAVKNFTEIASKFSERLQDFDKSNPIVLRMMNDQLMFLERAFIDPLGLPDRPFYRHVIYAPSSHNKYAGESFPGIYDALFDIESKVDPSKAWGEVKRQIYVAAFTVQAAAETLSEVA

For the compound `CC(C)C[C@H](NC(=O)[C@H](CC(C)C)NC(=O)[C@@H](CCCCN)NC(=O)[C@H](CC(C)C)NC(=O)[C@H](CC(C)C)NC(=O)[C@H](CCCCN)NC(=O)[C@@H](CCCCN)NC(=O)[C@@H](CC(C)C)NC(=O)[C@H](CC(C)C)NC(=O)[C@@H](CCCCN)NC(=O)[C@H](CCCCN)NC(=O)[C@H](CC(C)C)NC(=O)[C@@H](CC(C)C)NC(=O)[C@H](CCCCN)NC(=O)[C@@H](N)CC(C)C)C(N)=O` [KLL, reference compound] (H-LK[dL]LK[dK]L[dL][dK]KLL[dK]LL-NH2), the “tumor growth compared with the saline control at day 9” value in the data set with LNCaP xenografts (setting [3]) is recorded as “Inhibition of tumor growth”. In addition, in the data set with CWR22Rv1 xenografts, the “tumor volume by day 28 relative to the γE-KLL arm” value is given as “double the volume of the γE-KLL–treated arm”. The “effect on tumor growth” value in data set [1] is “inhibit the growth of primary and metastatic tumor models”.

With `CC(C)C[C@H](NC(=O)[C@H](CC(C)C)NC(=O)[C@@H](CCCCN)NC(=O)[C@H](CC(C)C)NC(=O)[C@H](CC(C)C)NC(=O)[C@H](CCCCN)NC(=O)[C@@H](CCCCN)NC(=O)[C@@H](CC(C)C)NC(=O)[C@H](CC(C)C)NC(=O)[C@@H](CCCCN)NC(=O)[C@H](CCCCN)NC(=O)[C@H](CC(C)C)NC(=O)[C@@H](CC(C)C)NC(=O)[C@H](CCCCN)NC(=O)[C@@H](N)CC(C)C)C(=O)N[C@@H](CCC(=O)N[C@@H](CCC(=O)N[C@@H](CCC(=O)N[C@@H](CCC(=O)N[C@@H](CCC(=O)N[C@@H](CCC(=O)N[C@@H](CCC(=O)O)C(=O)O)C(=O)O)C(=O)O)C(=O)O)C(=O)O)C(=O)O)C(=O)O` [γE-KLL] (H-LK[dL]LK[dK]L[dL][dK]KLL[dK]LL[γGlu][γGlu][γGlu][γGlu][γGlu][γGlu]E-OH; N-terminus assumed), the “toxicity in PC3” value in the data set with PC3 is given as “no toxicity”. For the same compound, the “cleavage of the γ-linked glutamic acid inhibitory domain by PSMA” value on PSMA (50 µg peptide, 5 µg PSMA, 4 hours, 37°C, pH 7.8, MALDI-TOF) is recorded as “Cleavage of γ-linked glutamic acid residues from the peptide sequence by PSMA was detected”. Also, on PSMA (PSMA with EDTA in the buffer, MALDI-TOF), the “degradation by PSMA in the presence of EDTA” value is on record as “no degradation”. The “Treated tumor/Control tumor (T/C) ratio at day 28” value in the data set on LNCaP xenografts (setting [3]) and in the data set on CWR22Rv1 xenografts was 0.3 throughout. In addition, the “tumor growth compared with the saline control at day 9” value with LNCaP xenografts (setting [3]) is on record as “Inhibition of tumor growth”. In addition, the “tumor volume at day 28” value with LNCaP xenografts (7 mg/kg tail vein at days 0, 3, 6, 9, n = 10 mice) worked out at 220.3 ± 44.6 mm^3. The “toxicity in healthy nude mice” value in the data set on healthy nude mice is given as “nontoxic”. Also, the “dose above which solubility issues became apparent” value in [2] is listed as “above 10 mg/kg”. Also, the “therapeutic effect in PC3 tumors” value in the data set on PC3 xenografts is on record as “No therapeutic effect”.

As to “H-DDDDDDDLKLLKKLLKKLLKLL-NH2 [D7-KLL-NH2]”, the “hemolysis at 1 µmol/L” value with human red blood cells is given as “little hemolytic activity”.

In the case of H-LKLLKKLLKKLLKLLDDDDDDD-OH [KLL-D7-OH], in the data set with human red blood cells, the “hemolysis at 1 µmol/L” value is given as “minimal hemolysis”.

Regarding “SSKLQ [SSLQ, serine–serine–lysine–leucine–glutamine]”, the kcat/km in the data set on PSA is listed as 23.6 s^−1 (mol/L)^−1.
